ChEMBL document CHEMBL2321751, “Optimization of chloronitrobenzamides (CNBs) as therapeutic leads for human African trypanosomiasis (HAT)” (J Med Chem, 2013)
pEC50: −log10 of the molar value. ≈ marks a conversion by molar mass, not a printed value.

How the values were obtained:
[1] = Kinetic solubility of the compound in PBS buffer at pH 7.4 after 18 hrs by UV spectrophotometric analysis; format: physicochemical; conditions: for solubility kinetic at 18 h: PBS buffer, pH 7.4, read-out: Kinetic_solubility; for Kinetic_solubility: buffer, pH 7.4, 18 h, BLD = below limit of detection
Method in brief: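 Compound from a 10 mM stock was added to PBS pH 7.4 and left 18 h at room temperature. The suspension was filtered, and the filtrate was mixed 1:1 with 1-propanol. Solubility was derived from UV spectrum AUC (250–500 nm) relative to a 1-propanol/PBS reference. Run in triplicate.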

Raji = assay: Cytotoxicity against human Raji cells after 72 hrs by Cell Titre Glo assay; format: cell-based
Method in brief: (§1)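 Human cells grown to 80% confluence were plated in 384-well format and received compound dilutions by pin tool. After 72 h at 37 °C in 5% CO2, viability was measured by CellTiter-Glo luminescence.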

BJ = assay: Cytotoxicity against human BJ cells after 72 hrs by Cell Titre Glo assay; format: cell-based; method in brief: as §1
HEK293 = assay: Cytotoxicity against HEK293 cells after 72 hrs by Cell Titre Glo assay; format: cell-based; conditions: Homo sapiens, HEK293, 72 h; method in brief: as §1
HepG2 = assay: Cytotoxicity against human HepG2 cells after 72 hrs by Cell Titre Glo assay; format: cell-based; conditions: HepG2, 72 h; method in brief: as §1
[2] = test system: Trypanosoma brucei brucei; assay: Antitrypanosomal activity against Trypanosoma brucei brucei 221 after 48 hrs by Cell Titre Glo assay; format: functional, organism-based; conditions: Trypanosoma brucei, 221, 48 h
Method in brief: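 Bloodstream-form parasites grown in HMI-9 with 10% heat-inactivated FBS, 10% Serum Plus and penicillin/streptomycin at 37 °C, 5% CO₂, to 1 × 10⁶ cells/mL. Diluted to 1 × 10⁴ cells/mL, then dosed with a DMSO dilution series by pin transfer. Incubated 48 h at 37 °C, 5% CO₂. Viability read by CellTiter-Glo luminescence. EC₅₀ from a variable-slope sigmoidal fit. Mean of six replicates, errors as 95% CI.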

[3] = Permeability of the compound at pH 7.4 by PAMPA; format: ADME; conditions: for permeability: pampa, BLD = below limit of detection; for Papp: PAMPA, read-out: permeability
Method in brief: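 Compound (10 mM DMSO stock) was diluted in system solution buffer pH 7.4 and placed in the donor chamber of a PAMPA sandwich whose membrane was coated with GIT lipid. Acceptor buffer filled the acceptor chamber, and the assembly was stirred for 30 min. Donor and acceptor UV spectra (250–500 nm) were compared with a reference to give the permeability coefficient. Run in triplicate.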

SMILES	solubility kinetic at 18 h [1]	pEC50 [2]	permeability [3]	Papp [3]	Kinetic_solubility [1]	pEC50 (Raji)	pEC50 (BJ)	pEC50 (HEK293)	pEC50 (HepG2)
Cc1ccc(-c2nc3ccccc3o2)cc1NC(=O)c1cc([N+](=O)[O-])ccc1Cl	0.31 µM (≈ 0.126 µg/mL)	7.70	BLD	–	–	< 4.85	< 4.85	< 4.85	< 4.85
O=C(O)COc1cc(Cl)c(C(=O)Nc2cccc(-c3nc4ccccc4s3)c2)cc1[N+](=O)[O-]	6.7 µM (≈ 3.24 µg/mL)	6.10	–	< 1 ×10⁻⁶ cm/s	–	< 4.60	< 4.60	< 4.60	< 4.60
O=C(Nc1nc2ccc(Cl)cc2s1)c1cc([N+](=O)[O-])ccc1Cl	1.2 µM (≈ 0.442 µg/mL)	5.09	–	138 ×10⁻⁶ cm/s	–	< 4.57	< 4.57	< 4.57	< 4.57
O=C(Nc1ccccc1-c1nc2ccccc2s1)c1cc([N+](=O)[O-])ccc1Cl	–	< 4.48	–	–	–	< 4.57	< 4.57	< 4.57	< 4.57
COC(=O)C1CCN(c2cc(Cl)c(C(=O)Nc3cc(-c4nc5ccccc5s4)ccc3OC)cc2[N+](=O)[O-])CC1	0.17 µM (≈ 0.0988 µg/mL)	6.14	–	< 1 ×10⁻⁶ cm/s	–	< 4.60	< 4.60	< 4.60	< 4.60
Cc1ccc(-c2nc3ccccc3s2)cc1NC(=O)c1cc([N+](=O)[O-])c(N2CCCCC2)cc1Cl	–	6.14	–	< 1 ×10⁻⁶ cm/s	BLD	< 4.60	< 4.60	< 4.60	< 4.60
COc1ccc(NC(=O)c2cc([N+](=O)[O-])ccc2Cl)cc1-c1nc2ccccc2s1	0.26 µM (≈ 0.114 µg/mL)	5.44	BLD	–	–	< 4.60	< 4.60	< 4.60	< 4.60
O=C(Nc1ccc(Cl)cc1)c1cc([N+](=O)[O-])ccc1Cl	–	–	–	–	–	< 4.57	< 4.57	< 4.57	< 4.57
Cc1cc(NC(=O)c2cc([N+](=O)[O-])ccc2Cl)cc(-c2nc3ccccc3o2)c1O	0.09 µM (≈ 0.0381 µg/mL)	6.66	–	105 ×10⁻⁶ cm/s	–	< 4.60	< 4.60	< 4.60	< 4.60
O=C(Nc1ccc(-c2nc3ccccc3s2)cc1)c1cc([N+](=O)[O-])ccc1Cl	–	5.96	BLD	–	BLD	< 4.57	< 4.57	< 4.57	< 4.57
Cc1ccc(-c2nc3ccccc3s2)cc1NC(=O)c1cc([N+](=O)[O-])c(N(C)C)cc1Cl	0.03 µM (≈ 0.014 µg/mL)	6.33	–	< 1 ×10⁻⁶ cm/s	–	< 4.60	< 4.60	< 4.60	< 4.60
O=C(Nc1nc2ccc(F)cc2s1)c1cc([N+](=O)[O-])ccc1Cl	0.57 µM (≈ 0.2 µg/mL)	5.25	–	10 ×10⁻⁶ cm/s	–	< 4.57	< 4.57	< 4.57	< 4.57
COC(=O)C1CCN(c2cc(Cl)c(C(=O)Nc3cc(-c4nc5ccccc5s4)ccc3C)cc2[N+](=O)[O-])CC1	–	6.51	–	24 ×10⁻⁶ cm/s	BLD	< 4.60	< 4.60	< 4.60	< 4.60
Cc1c(NC(=O)c2cc([N+](=O)[O-])ccc2Cl)cccc1-c1nc2ccccc2s1	–	6.17	BLD	–	BLD	< 4.60	< 4.60	< 4.60	< 4.60

Further lines, with some results ahead:

solubility kinetic at 18 h [1]	pEC50 [2]	permeability [3]	Papp [3]	Kinetic_solubility [1]	SMILES	pEC50 (Raji)	pEC50 (BJ)	pEC50 (HEK293)	pEC50 (HepG2)
0.023 µM (≈ 0.00979 µg/mL)	< 4.48	BLD	–	–	O=C(Nc1ccc(O)c(-c2nc3ccccc3s2)c1)c1cc([N+](=O)[O-])ccc1Cl	< 4.60	< 4.60	< 4.60	< 4.60
0.21 µM (≈ 0.119 µg/mL)	6.19	–	5 ×10⁻⁶ cm/s	–	COc1ccc(-c2nc3ccccc3s2)cc1NC(=O)c1cc([N+](=O)[O-])c(N2CCC(C(=O)O)CC2)cc1Cl	< 4.60	< 4.60	< 4.60	< 4.60
0.78 µM (≈ 0.295 µg/mL)	5.46	–	3 ×10⁻⁶ cm/s	–	O=C(Nc1nc(-c2cccc(F)c2)cs1)c1cc([N+](=O)[O-])ccc1Cl	4.96	4.62	5.06	4.74
1.4 µM (≈ 0.55 µg/mL)	4.59	–	352 ×10⁻⁶ cm/s	–	O=C(Nc1cccc(-c2nc3ccccc3[nH]2)c1)c1cc([N+](=O)[O-])ccc1Cl	4.68	< 4.57	< 4.57	< 4.57
–	< 4.80	–	–	–	O=C(CNc1ccc(-c2nc3ccccc3s2)cc1)c1cc([N+](=O)[O-])ccc1Cl	< 4.57	< 4.57	< 4.57	< 4.57
0.19 µM (≈ 0.0969 µg/mL)	6.28	–	10 ×10⁻⁶ cm/s	–	CCOC(=O)Cc1cc(Cl)c(C(=O)Nc2cc(-c3nc4ccccc4s3)ccc2C)cc1[N+](=O)[O-]	< 4.60	< 4.60	< 4.60	< 4.60
0.59 µM (≈ 0.325 µg/mL)	6.30	–	17 ×10⁻⁶ cm/s	–	Cc1ccc(-c2nc3ccccc3s2)cc1NC(=O)c1cc([N+](=O)[O-])c(N2CCC(C(=O)O)CC2)cc1Cl	< 4.60	< 4.60	< 4.60	< 4.60
–	5.34	–	3 ×10⁻⁶ cm/s	BLD	O=C(Nc1nc(-c2ccc(Cl)cc2)cs1)c1cc([N+](=O)[O-])ccc1Cl	4.92	4.74	4.82	< 4.57
–	6.52	–	214 ×10⁻⁶ cm/s	BLD	O=C(Nc1cc(-c2nc3ccccc3o2)ccc1F)c1cc([N+](=O)[O-])ccc1Cl	< 4.60	< 4.60	< 4.60	< 4.60
2.2 µM (≈ 0.937 µg/mL)	< 4.48	–	307 ×10⁻⁶ cm/s	–	O=C(Nc1cccc(-c2nc3ccccc3s2)c1)c1cc([N+](=O)[O-])c(O)cc1Cl	< 4.60	< 4.60	< 4.60	< 4.60
0.41 µM (≈ 0.145 µg/mL)	5.92	BLD	–	–	O=C(Nc1cccc(-c2ccccc2)c1)c1cc([N+](=O)[O-])ccc1Cl	< 4.57	< 4.57	4.66	< 4.57
0.41 µM (≈ 0.182 µg/mL)	6.49	–	3 ×10⁻⁶ cm/s	–	O=C(Nc1ccc(Cl)c(-c2nc3ccccc3s2)c1)c1cc([N+](=O)[O-])ccc1Cl	< 4.60	< 4.60	< 4.60	< 4.60
0.12 µM (≈ 0.0423 µg/mL)	5.72	–	26 ×10⁻⁶ cm/s	–	O=C(Nc1ccc(-c2ccccc2)cc1)c1cc([N+](=O)[O-])ccc1Cl	< 4.57	< 4.57	< 4.57	< 4.57
0.1 µM (≈ 0.0444 µg/mL)	6.62	BLD	–	–	O=C(Nc1cc(-c2nc3ccccc3s2)ccc1Cl)c1cc([N+](=O)[O-])ccc1Cl	< 4.60	< 4.60	< 4.60	< 4.60
0.09 µM (≈ 0.0381 µg/mL)	6.92	–	274 ×10⁻⁶ cm/s	–	COc1ccc(-c2nc3ccccc3o2)cc1NC(=O)c1cc([N+](=O)[O-])ccc1Cl	< 4.60	< 4.60	< 4.60	< 4.60
0.27 µM (≈ 0.111 µg/mL)	6.77	–	366 ×10⁻⁶ cm/s	–	O=C(Nc1ccc(F)c(-c2nc3ccccc3o2)c1)c1cc([N+](=O)[O-])ccc1Cl	< 4.60	< 4.60	< 4.60	< 4.60
–	5.02	–	44 ×10⁻⁶ cm/s	BLD	O=C(Nc1cc(C(F)(F)F)cc(C(F)(F)F)c1)c1cc([N+](=O)[O-])ccc1Cl	4.85	4.66	4.85	< 4.57
0.01 µM (≈ 0.0044 µg/mL)	6.48	–	12 ×10⁻⁶ cm/s	–	COc1cc(Cl)c(C(=O)Nc2cccc(-c3nc4ccccc4s3)c2)cc1[N+](=O)[O-]	< 4.60	< 4.60	< 4.60	< 4.60
0.72 µM (≈ 0.265 µg/mL)	4.92	–	242 ×10⁻⁶ cm/s	–	O=C(Nc1nc2c(Cl)cccc2s1)c1cc([N+](=O)[O-])ccc1Cl	4.82	< 4.57	< 4.57	< 4.57
